Experimental data as given in ChEMBL document CHEMBL4257452, “A mini-library system to investigate non-essential residues of lipid-phosphatidylserine (PS) binding peptide-peptoid hybrid PPS1” (Medchemcomm, 2017).
Active and inactive are the calls of the source. The calls are words filed in the database; no cut-off is given here. Starred links: 1 amine or outer side, 2 acyl side, 3 side chain; linkers in the order of their positions; H or OH if unused. Positions of bridges follow the written chain, without caps; N, C: chain ends. Non-standard residues stand in square brackets, D forms with d. Residues, ends and D or L forms follow the SMILES beside them. Chains are numbered I, II in the order given. Gly(N-CH2CH2C6H4-4Cl) = O=C(O)CNCCc1ccc(Cl)cc1; Gly(N-piperonyl) = O=C(O)CNCc1ccc2c(c1)OCO2; N(4-MeOBn)Gly = COc1ccc(CNCC(=O)O)cc1; X3 = CC(c1ccccc1)N(CC(=O)[*:2])[*:1]; Gly(NCH2CH2Ph) = O=C(O)CNCCc1ccccc1; X8 = O=C(CN(CC1CCNCC1)[*:1])[*:2]; Gly(N-(CH2)3OMe) = COCCCNCC(=O)O; NFurfurylGly = O=C(O)CNCc1ccco1; X7 = O=C(CN(c1nccs1)[*:1])[*:2]; NAllylGly = C=CCNCC(=O)O; NcPrGly = O=C(O)CNC1CC1; Nme = COCCNCC(=O)O

Tested on: HCC4017
Test: Cytotoxicity against human HCC4017 cells assessed as reduction in cell viability at 20 uM after 24 hrs by MTS assay
Format: functional, cell-based
How it was run: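 HCC4017 cells (RPMI, 5% FBS) and HBEC-3KT normal lung cells (KSFM with recombinant human EGF and bovine pituitary extract) were plated at 10 000 cells/well in triplicate and left to adhere overnight. They were exposed to 1 or 20 μM compound for 24 h. MTS reagent was then added for 2 h and absorbance read at 490 nm. Viability is % of untreated control wells.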

Row | SMILES | Activity
1 | COc1ccc(CN(CC(=O)NC(C)C(=O)NC(CCCCN)C(=O)NC(CCCCN)C(=O)NC(CCSC)C(=O)NCCCCC(NC(=O)C(CCSC)NC(=O)C(CCCCN)NC(=O)C(CCCCN)NC(=O)C(C)NC(=O)CN(Cc2ccc(OC)cc2)C(=O)CN(C(=O)CN(Cc2ccc3c(c2)OCO3)C(=O)CNC(C)c2ccccc2)C(C)c2ccccc2)C(N)=O)C(=O)CN(C(=O)CN(Cc2ccc3c(c2)OCO3)C(=O)CNC(C)c2ccccc2)C(C)c2ccccc2)cc1 (stereo not drawn) (I: H-[X3][Gly(N-piperonyl)][X3][N(4-MeOBn)Gly]AKKMK-NH2 / II: H-[X3][Gly(N-piperonyl)][X3][N(4-MeOBn)Gly]AKKM; amide I:9-II:C; configuration not given here) | Active
2 | C=CCN(CC(=O)NC(CCCCN)C(=O)NC(CCCCN)C(=O)NC(CCSC)C(=O)NCCCCC(NC(=O)C(CCSC)NC(=O)C(CCCCN)NC(=O)C(CCCCN)NC(=O)CN(CC=C)C(=O)CN(Cc1ccc(OC)cc1)C(=O)CN(C(=O)CN(Cc1ccc2c(c1)OCO2)C(=O)CNC(C)c1ccccc1)C(C)c1ccccc1)C(N)=O)C(=O)CN(Cc1ccc(OC)cc1)C(=O)CN(C(=O)CN(Cc1ccc2c(c1)OCO2)C(=O)CNC(C)c1ccccc1)C(C)c1ccccc1 (stereo not drawn) (I: H-[X3][Gly(N-piperonyl)][X3][N(4-MeOBn)Gly][NAllylGly]KKMK-NH2 / II: H-[X3][Gly(N-piperonyl)][X3][N(4-MeOBn)Gly][NAllylGly]KKM; amide I:9-II:C; configuration not given here) | Active
3 | COc1ccc(CN(CC(=O)N(CC(=O)NC(CCCCN)C(=O)NC(CCCCN)C(=O)NC(CCSC)C(=O)NCCCCC(NC(=O)C(CCSC)NC(=O)C(CCCCN)NC(=O)C(CCCCN)NC(=O)CN(C(=O)CN(Cc2ccc(OC)cc2)C(=O)CN(C(=O)CN(Cc2ccc3c(c2)OCO3)C(=O)CNC(C)c2ccccc2)C(C)c2ccccc2)c2nccs2)C(N)=O)c2nccs2)C(=O)CN(C(=O)CN(Cc2ccc3c(c2)OCO3)C(=O)CNC(C)c2ccccc2)C(C)c2ccccc2)cc1 (stereo not drawn) (I: H-[X3][Gly(N-piperonyl)][X3][N(4-MeOBn)Gly][X7]KKMK-NH2 / II: H-[X3][Gly(N-piperonyl)][X3][N(4-MeOBn)Gly][X7]KKM; amide I:9-II:C; configuration not given here) | Active
4 | COc1ccc(CN(CC(=O)N(CCc2ccccc2)CC(=O)NC(CCCCN)C(=O)NC(CCCCN)C(=O)NC(CCSC)C(=O)NCCCCC(NC(=O)C(CCSC)NC(=O)C(CCCCN)NC(=O)C(CCCCN)NC(=O)CN(CCc2ccccc2)C(=O)CN(Cc2ccc(OC)cc2)C(=O)CN(C(=O)CN(Cc2ccc3c(c2)OCO3)C(=O)CNC(C)c2ccccc2)C(C)c2ccccc2)C(N)=O)C(=O)CN(C(=O)CN(Cc2ccc3c(c2)OCO3)C(=O)CNC(C)c2ccccc2)C(C)c2ccccc2)cc1 (stereo not drawn) (I: H-[X3][Gly(N-piperonyl)][X3][N(4-MeOBn)Gly][Gly(NCH2CH2Ph)]KKMK-NH2 / II: H-[X3][Gly(N-piperonyl)][X3][N(4-MeOBn)Gly][Gly(NCH2CH2Ph)]KKM; amide I:9-II:C; configuration not given here) | Active
5 | COc1ccc(CN(CC(=O)NC(C(=O)NC(CCCCN)C(=O)NC(CCCCN)C(=O)NC(CCSC)C(=O)NCCCCC(NC(=O)C(CCSC)NC(=O)C(CCCCN)NC(=O)C(CCCCN)NC(=O)C(NC(=O)CN(Cc2ccc(OC)cc2)C(=O)CN(C(=O)CN(Cc2ccc3c(c2)OCO3)C(=O)CNC(C)c2ccccc2)C(C)c2ccccc2)C(C)C)C(N)=O)C(C)C)C(=O)CN(C(=O)CN(Cc2ccc3c(c2)OCO3)C(=O)CNC(C)c2ccccc2)C(C)c2ccccc2)cc1 (stereo not drawn) (I: H-[X3][Gly(N-piperonyl)][X3][N(4-MeOBn)Gly]VKKMK-NH2 / II: H-[X3][Gly(N-piperonyl)][X3][N(4-MeOBn)Gly]VKKM; amide I:9-II:C; configuration not given here) | Active
6 | COc1ccc(CN(CC(=O)N(CCc2ccc(Cl)cc2)CC(=O)NC(CCCCN)C(=O)NC(CCCCN)C(=O)NC(CCSC)C(=O)NCCCCC(NC(=O)C(CCSC)NC(=O)C(CCCCN)NC(=O)C(CCCCN)NC(=O)CN(CCc2ccc(Cl)cc2)C(=O)CN(Cc2ccc(OC)cc2)C(=O)CN(C(=O)CN(Cc2ccc3c(c2)OCO3)C(=O)CNC(C)c2ccccc2)C(C)c2ccccc2)C(N)=O)C(=O)CN(C(=O)CN(Cc2ccc3c(c2)OCO3)C(=O)CNC(C)c2ccccc2)C(C)c2ccccc2)cc1 (stereo not drawn) (I: H-[X3][Gly(N-piperonyl)][X3][N(4-MeOBn)Gly][Gly(N-CH2CH2C6H4-4Cl)]KKMK-NH2 / II: H-[X3][Gly(N-piperonyl)][X3][N(4-MeOBn)Gly][Gly(N-CH2CH2C6H4-4Cl)]KKM; amide I:9-II:C; configuration not given here) | Active
7 | COCCCN(CC(=O)NC(CCCCN)C(=O)NC(CCCCN)C(=O)NC(CCSC)C(=O)NCCCCC(NC(=O)C(CCSC)NC(=O)C(CCCCN)NC(=O)C(CCCCN)NC(=O)CN(CCCOC)C(=O)CN(Cc1ccc(OC)cc1)C(=O)CN(C(=O)CN(Cc1ccc2c(c1)OCO2)C(=O)CNC(C)c1ccccc1)C(C)c1ccccc1)C(N)=O)C(=O)CN(Cc1ccc(OC)cc1)C(=O)CN(C(=O)CN(Cc1ccc2c(c1)OCO2)C(=O)CNC(C)c1ccccc1)C(C)c1ccccc1 (stereo not drawn) (I: H-[X3][Gly(N-piperonyl)][X3][N(4-MeOBn)Gly][Gly(N-(CH2)3OMe)]KKMK-NH2 / II: H-[X3][Gly(N-piperonyl)][X3][N(4-MeOBn)Gly][Gly(N-(CH2)3OMe)]KKM; amide I:9-II:C; configuration not given here) | Active
8 | COc1ccc(CN(CC(=O)NC(CCCCN)C(=O)NC(CCCCN)C(=O)NC(CCSC)C(=O)NCCCCC(NC(=O)C(CCSC)NC(=O)C(CCCCN)NC(=O)C(CCCCN)NC(=O)CN(Cc2ccc(OC)cc2)C(=O)CN(Cc2ccc(OC)cc2)C(=O)CN(C(=O)CN(Cc2ccc3c(c2)OCO3)C(=O)CNC(C)c2ccccc2)C(C)c2ccccc2)C(N)=O)C(=O)CN(Cc2ccc(OC)cc2)C(=O)CN(C(=O)CN(Cc2ccc3c(c2)OCO3)C(=O)CNC(C)c2ccccc2)C(C)c2ccccc2)cc1 (stereo not drawn) (I: H-[X3][Gly(N-piperonyl)][X3][N(4-MeOBn)Gly][N(4-MeOBn)Gly]KKMK-NH2 / II: H-[X3][Gly(N-piperonyl)][X3][N(4-MeOBn)Gly][N(4-MeOBn)Gly]KKM; amide I:9-II:C; configuration not given here) | Active
9 | COc1ccc(CN(CC(=O)N2CCCC2C(=O)NC(CCCCN)C(=O)NC(CCCCN)C(=O)NC(CCSC)C(=O)NCCCCC(NC(=O)C(CCSC)NC(=O)C(CCCCN)NC(=O)C(CCCCN)NC(=O)C2CCCN2C(=O)CN(Cc2ccc(OC)cc2)C(=O)CN(C(=O)CN(Cc2ccc3c(c2)OCO3)C(=O)CNC(C)c2ccccc2)C(C)c2ccccc2)C(N)=O)C(=O)CN(C(=O)CN(Cc2ccc3c(c2)OCO3)C(=O)CNC(C)c2ccccc2)C(C)c2ccccc2)cc1 (stereo not drawn) (I: H-[X3][Gly(N-piperonyl)][X3][N(4-MeOBn)Gly]PKKMK-NH2 / II: H-[X3][Gly(N-piperonyl)][X3][N(4-MeOBn)Gly]PKKM; amide I:9-II:C; configuration not given here) | Active
10 | COCCN(CC(=O)NC(CCCCN)C(=O)NC(CCCCN)C(=O)NC(CCSC)C(=O)NCCCCC(NC(=O)C(CCSC)NC(=O)C(CCCCN)NC(=O)C(CCCCN)NC(=O)CN(CCOC)C(=O)CN(Cc1ccc(OC)cc1)C(=O)CN(C(=O)CN(Cc1ccc2c(c1)OCO2)C(=O)CNC(C)c1ccccc1)C(C)c1ccccc1)C(N)=O)C(=O)CN(Cc1ccc(OC)cc1)C(=O)CN(C(=O)CN(Cc1ccc2c(c1)OCO2)C(=O)CNC(C)c1ccccc1)C(C)c1ccccc1 (stereo not drawn) (I: H-[X3][Gly(N-piperonyl)][X3][N(4-MeOBn)Gly][Nme]KKMK-NH2 / II: H-[X3][Gly(N-piperonyl)][X3][N(4-MeOBn)Gly][Nme]KKM; amide I:9-II:C; configuration not given here) | Active
11 | COc1ccc(CN(CC(=O)N(CC(=O)NC(CCCCN)C(=O)NC(CCCCN)C(=O)NC(CCSC)C(=O)NCCCCC(NC(=O)C(CCSC)NC(=O)C(CCCCN)NC(=O)C(CCCCN)NC(=O)CN(Cc2ccco2)C(=O)CN(Cc2ccc(OC)cc2)C(=O)CN(C(=O)CN(Cc2ccc3c(c2)OCO3)C(=O)CNC(C)c2ccccc2)C(C)c2ccccc2)C(N)=O)Cc2ccco2)C(=O)CN(C(=O)CN(Cc2ccc3c(c2)OCO3)C(=O)CNC(C)c2ccccc2)C(C)c2ccccc2)cc1 (stereo not drawn) (I: H-[X3][Gly(N-piperonyl)][X3][N(4-MeOBn)Gly][NFurfurylGly]KKMK-NH2 / II: H-[X3][Gly(N-piperonyl)][X3][N(4-MeOBn)Gly][NFurfurylGly]KKM; amide I:9-II:C; configuration not given here) | Active
12 | COc1ccc(CN(CC(=O)N(CC(=O)NC(CCCCN)C(=O)NC(CCCCN)C(=O)NC(CCSC)C(=O)NCCCCC(NC(=O)C(CCSC)NC(=O)C(CCCCN)NC(=O)C(CCCCN)NC(=O)CN(CC2CCNCC2)C(=O)CN(Cc2ccc(OC)cc2)C(=O)CN(C(=O)CN(Cc2ccc3c(c2)OCO3)C(=O)CNC(C)c2ccccc2)C(C)c2ccccc2)C(N)=O)CC2CCNCC2)C(=O)CN(C(=O)CN(Cc2ccc3c(c2)OCO3)C(=O)CNC(C)c2ccccc2)C(C)c2ccccc2)cc1 (stereo not drawn) (I: H-[X3][Gly(N-piperonyl)][X3][N(4-MeOBn)Gly][X8]KKMK-NH2 / II: H-[X3][Gly(N-piperonyl)][X3][N(4-MeOBn)Gly][X8]KKM; amide I:9-II:C; configuration not given here) | Active
13 | COc1ccc(CN(CC(=O)N(CC(=O)NC(CCCCN)C(=O)NC(CCCCN)C(=O)NC(CCSC)C(=O)NCCCCC(NC(=O)C(CCSC)NC(=O)C(CCCCN)NC(=O)C(CCCCN)NC(=O)CN(C(=O)CN(Cc2ccc(OC)cc2)C(=O)CN(C(=O)CN(Cc2ccc3c(c2)OCO3)C(=O)CNC(C)c2ccccc2)C(C)c2ccccc2)C2CC2)C(N)=O)C2CC2)C(=O)CN(C(=O)CN(Cc2ccc3c(c2)OCO3)C(=O)CNC(C)c2ccccc2)C(C)c2ccccc2)cc1 (stereo not drawn) (I: H-[X3][Gly(N-piperonyl)][X3][N(4-MeOBn)Gly][NcPrGly]KKMK-NH2 / II: H-[X3][Gly(N-piperonyl)][X3][N(4-MeOBn)Gly][NcPrGly]KKM; amide I:9-II:C; configuration not given here) | Active
